One molecule from ChEMBL document CHEMBL1136923, “Highly potent, orally available anti-inflammatory broad-spectrum chemokine inhibitors” (J Med Chem, 2009) can be followed below.

Molecules are shown by their SMILES.

The test system of data set [1] is THP-1. The data set can be described thus: Endogenous chemoattractant activity at human THP1 cells assessed as cell migration at 0.1 nM after 2 hrs by microtiter format trans-well migration assay. It is filed as functional.
In data set [2] the test system is Mus musculus. The data set can be described thus: Antiinflammatory activity in mouse assessed as inhibition of LPS-induced TNFalpha upregulation at 0.25 mg, sc measured 2 hrs after LPS challenge. It is filed as functional. The essentials: (§1)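 Murine sublethal endotoxemia: LPS given intraperitoneally, with serum TNF-α measured 2 h after the LPS injection as the end point. Compound was given subcutaneously or orally. Vehicle was 0.6% DMSO and 1% carboxymethylcellulose (final concentrations) in sterile water. Effect is reported as % relative to control.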

In data set [3] the target is C-C chemokine receptor type 2 (Homo sapiens) (UniProt P41597). Briefly: Antagonist activity at CCR2 in human THP1 cells assessed as inhibition of CCL2-induced chemotaxis at 100 nM after 2 hrs by microtiter format trans-well migration assay. Format: functional, cell-based. The settings on record: THP-1. The essentials: (§2)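 Microtiter trans-well migration assay in Gey's balanced salt solution with 1 mg/mL endotoxin-free BSA, no fetal calf serum. Migration ran 2 h at 37 °C. Compounds dissolved in DMSO and added to both top and bottom compartments, final DMSO 1%.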
Chain of C-C chemokine receptor type 2 (Homo sapiens) (P41597 whole entry, looked up): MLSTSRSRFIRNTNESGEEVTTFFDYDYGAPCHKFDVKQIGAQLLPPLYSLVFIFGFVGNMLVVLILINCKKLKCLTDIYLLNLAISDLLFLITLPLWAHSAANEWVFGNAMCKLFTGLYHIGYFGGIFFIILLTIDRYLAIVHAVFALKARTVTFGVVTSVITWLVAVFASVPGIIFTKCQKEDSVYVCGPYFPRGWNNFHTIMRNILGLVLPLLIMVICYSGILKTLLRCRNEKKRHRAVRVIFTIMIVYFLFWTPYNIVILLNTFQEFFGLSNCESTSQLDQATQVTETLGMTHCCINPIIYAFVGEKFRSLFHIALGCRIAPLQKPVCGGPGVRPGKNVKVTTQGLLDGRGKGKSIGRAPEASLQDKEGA

Data set [4] addresses C-X-C chemokine receptor type 4 (Homo sapiens) (UniProt P61073). Briefly: Antagonist activity at CXCR4 in human THP1 cells assessed as inhibition of CXCL12-induced chemotaxis at 1 nM after 2 hrs by microtiter format trans-well migration assay. Format: functional, cell-based. The settings on record: THP-1. The essentials:
as §2

The target in data set [5] is T1, C-C chemokine receptor type 1 (Homo sapiens) (UniProt P32246).
T1 sequence (whole entry): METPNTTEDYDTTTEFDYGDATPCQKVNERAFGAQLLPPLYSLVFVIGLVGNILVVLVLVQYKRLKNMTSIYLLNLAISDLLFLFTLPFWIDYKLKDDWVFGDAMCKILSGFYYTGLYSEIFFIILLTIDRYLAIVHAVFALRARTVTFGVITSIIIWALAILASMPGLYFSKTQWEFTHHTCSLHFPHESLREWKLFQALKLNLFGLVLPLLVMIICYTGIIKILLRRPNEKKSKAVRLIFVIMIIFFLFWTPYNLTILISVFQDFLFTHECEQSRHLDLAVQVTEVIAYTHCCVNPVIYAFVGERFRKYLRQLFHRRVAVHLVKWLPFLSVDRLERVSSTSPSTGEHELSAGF
The data set can be described thus: Antagonist activity at CCR1 in human THP1 cells assessed as inhibition of CCL3-induced chemotaxis after 2 hrs by microtiter format trans-well migration assay. Format: functional, cell-based. The settings on record: THP-1. The essentials:
as §2

For data set [6], the target named is C-C chemokine receptor type 2 (Homo sapiens) (UniProt P41597). The data set can be described thus: Antagonist activity at CCR2 in human THP1 cells assessed as inhibition of CCL2-induced chemotaxis at 10 nM after 2 hrs by microtiter format trans-well migration assay. Format: functional, cell-based. Conditions: THP-1. The essentials:
as §2

Data set [7] deals with T1, C-C chemokine receptor type 1 (Homo sapiens). The data set can be described thus: Antagonist activity at CCR1 in human THP1 cells assessed as inhibition of CCL3-induced chemotaxis at 10 nM after 2 hrs by microtiter format trans-well migration assay. It is filed as functional, cell-based. Conditions: THP-1. The essentials:
as §2

Data set [8] concerns the target T2, C5a anaphylatoxin chemotactic receptor 1 (Homo sapiens) (UniProt P21730).
T2 sequence (whole entry): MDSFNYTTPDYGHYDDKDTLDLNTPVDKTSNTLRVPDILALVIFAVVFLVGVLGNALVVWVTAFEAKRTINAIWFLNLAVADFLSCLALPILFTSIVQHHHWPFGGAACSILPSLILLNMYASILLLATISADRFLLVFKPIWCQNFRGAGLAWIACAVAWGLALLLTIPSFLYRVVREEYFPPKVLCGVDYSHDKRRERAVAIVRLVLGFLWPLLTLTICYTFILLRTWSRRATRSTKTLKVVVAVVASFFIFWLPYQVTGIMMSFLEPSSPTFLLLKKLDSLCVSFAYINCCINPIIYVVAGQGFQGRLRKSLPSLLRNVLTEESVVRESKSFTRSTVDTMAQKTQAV
The data set can be described thus: Antagonist activity at C5a receptor in human PMNC assessed as inhibition of C5a-induced chemotaxis at 0.1 nM after 2 hrs by microtiter format trans-well migration assay. Format: functional. The essentials:
as §2

Data set [9] in a line: Volume of distribution at steady state in Sprague-Dawley rat at 1 mg/kg, iv administered as single dose. It is filed as ADME, organism-based. Further details: dose 1 mg/kg, route intravenous. Conditions: in vivo, read-out: Vdss. The essentials:
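Male Sprague-Dawley rats, three per compound, receive a single intravenous dose in 5% DMSO in 0.9% saline. Food and water are given ad libitum. Plasma is taken at 5, 15, 30, 60, 120, 180, 240 and 480 min. Drug is measured by LC/MS/MS after extraction with 0.1% formic acid in acetonitrile. The curve is back-extrapolated to time zero assuming an initial volume of 0.26 L/kg.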

Data set [10] addresses C-C chemokine receptor type 2 (Homo sapiens) (UniProt P41597). The data set can be described thus: Antagonist activity at CCR2 in human THP1 cells assessed as inhibition of CCL2-induced chemotaxis at 1 nM after 2 hrs by microtiter format trans-well migration assay. It is filed as functional, cell-based. Conditions: THP-1. The essentials:
as §2

Data set [11] concerns the target T2, C5a anaphylatoxin chemotactic receptor 1 (Homo sapiens). The data set can be described thus: Antagonist activity at C5a receptor in human PMNC assessed as inhibition of C5a-induced chemotaxis at 100 nM after 2 hrs by microtiter format trans-well migration assay. It is filed as functional. The essentials: as §2
Data set [12] concerns Mus musculus. Briefly: Antiinflammatory activity in mouse assessed as inhibition of LPS-induced TNFalpha upregulation at 0.025 ug, sc measured 2 hrs after LPS challenge. Format: functional. The essentials:
as §1

For data set [13], the system named is Mus musculus. The data set can be described thus: Antiinflammatory activity in mouse assessed as inhibition of LPS-induced TNFalpha upregulation at 0.000225 mg, sc measured 2 hrs after LPS challenge. Format: functional. The essentials:
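Murine sublethal endotoxemia: LPS given intraperitoneally, serum TNF-α measured 2 h after LPS injection. Compound vehicle 0.6% DMSO plus 1% carboxymethylcellulose (final concentrations) in sterile water.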

In data set [14] the test system is Mus musculus. The data set can be described thus: Antiinflammatory activity in mouse assessed as inhibition of LPS-induced TNFalpha upregulation at 0.0025 ug, sc measured 2 hrs after LPS challenge. It is filed as functional. The essentials:
as §1

The nature of data set [15]: Fractional bioavailability in Sprague-Dawley rat at 3 mg/kg, po administered as single dose. The settings on record: in vivo. Format: ADME, organism-based. The essentials: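 Male Sprague-Dawley rats, three per compound, receive a single oral dose by gavage in 1% carboxymethylcellulose in 0.9% saline, with food and water ad libitum. Plasma is sampled from 5 to 480 min and drug is quantified by positive-mode LC/MS/MS after acetonitrile/formic acid extraction. The lower limit of quantitation is about 2 ng/mL. Exposure is AUC(0→t) by the linear/log trapezoidal rule, and F is oral fractional bioavailability.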

Data set [16] is described as follows: Antagonist activity at Interleukin-8 receptor in human PMNC assessed as inhibition of CXCL8-induced chemotaxis at 10 nM after 2 hrs by microtiter format trans-well migration assay. It is filed as functional. The essentials: as §2

Chain of C-X-C chemokine receptor type 4 (Homo sapiens) (P61073 whole entry): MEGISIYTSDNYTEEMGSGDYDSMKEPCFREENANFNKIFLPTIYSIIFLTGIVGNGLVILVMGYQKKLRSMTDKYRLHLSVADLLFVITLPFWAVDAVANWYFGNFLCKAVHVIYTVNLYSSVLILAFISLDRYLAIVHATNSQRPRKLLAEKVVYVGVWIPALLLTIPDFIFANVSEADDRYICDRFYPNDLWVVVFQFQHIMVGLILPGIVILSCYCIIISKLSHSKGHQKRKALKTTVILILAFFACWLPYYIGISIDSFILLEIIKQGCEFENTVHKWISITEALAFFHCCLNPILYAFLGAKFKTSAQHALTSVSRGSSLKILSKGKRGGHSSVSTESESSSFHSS

The inhibition is the change of the read-out against control, counted positive when it falls. A word on the bioavailability: it is the share of a dose that reaches the circulation, judged against a reference dose that is usually intravenous. Read a low bioavailability as little systemic uptake. Consider `CCCCCCCCCCC(C)(C)C(=O)N[C@H]1CCCCNC1=O`, for which the Activity in [1] worked out at 2556%. Also, the “inhibition (INH)” value in data set [2] was 79%; in data set [12], 67%; in data set [13], 68%; in data set [14] it was 29%. Moreover, the inhibition turned out to be 93% in data set [3]; 99% in data set [4]; 96% in data set [6]; 98% in data set [7]; 26.5% in data set [8]; 81% in [10]. Also, the inhibition in data set [11] came to 16%. Moreover, in [5], the ED50 came to 150 pM. Besides, the Vd in [9] was determined as 2 L/kg. The molecule further returned a bioavailability in data set [15] of 16%. The inhibition at 0.01 µM in [16] was determined as 121%.
